Assay results from different studies.
Target: Epithelial discoidin domain-containing receptor 1 (DDR1, Homo sapiens, UniProt Q08345)

SMILES | test | conditions | remaining binding
Cc1cnn2ncc(-c3ccnc(N(C)C)n3)c2c1 | binding | 1 µM | 100%
O=C(c1ccc(Nc2ncc(Cl)c(-c3cc4ccccc4s3)n2)cc1)N1CCC(N2CCCC2)CC1 | binding, competition with immobilised ligand | 1 µM | 0.4%
COc1ncc2cc3ccccc3nc2c1C#N | cell-free assay, competition with immobilised ligand | 5 µM | 85%
CNC(=O)c1ccc(Nc2ncc(C(F)(F)F)c(NCc3nccnc3N(C)S(C)(=O)=O)n2)cc1 | cell-free assay, competition with immobilised ligand | 0.1 µM | 100%
O=C(NCCCN1CCOCC1)c1ccc(Nc2nccc(-c3cc4ccccc4s3)n2)cc1 | binding, competition with immobilised ligand | 1 µM | 20%
CNC(=O)Nc1ccc2c(c1)CC[C@@]21OC(=O)N(CC(=O)N(Cc2ccc(F)cc2)[C@@H](C)C(F)(F)F)C1=O | cell-free assay, competition with immobilised ligand | 1 µM | 100%
O=C(Nc1c[nH]nc1C(=O)NC1CCNCC1)c1cc(F)cc(F)c1 | binding, competition with immobilised ligand | 1 µM | 100%
C[C@@H](c1ccc(-n2cnc3c(N)ncnc32)cc1)N1CCc2nn(C)c(Cc3ccccc3)c2C1=O | binding, competition with immobilised ligand | 0.1 µM | 8.9%
CC1CCCN1c1nccc(-c2cnn3ncccc23)n1 (stereo not drawn) | binding | 1 µM | 94%
COc1cnc(Nc2cccc(S(N)(=O)=O)c2)nc1N1CCN(c2ccccc2)CC1 | binding, competition with immobilised ligand | 1 µM | 93%
CS(=O)(=O)c1cc(C2(NC(=O)c3cncc4c3cnn4-c3ccc(F)cc3)CC2)ccn1 | cell-free assay, competition with immobilised ligand | 1 µM | 100%
c1cnn2ncc(-c3ccnc(N4CCC45COC5)n3)c2c1 | binding | 1 µM | 82%
O=c1nc(-c2ccccn2)sc2ccccc12 | cell-free assay, competition with immobilised ligand | 1 µM | 85%
F[C@@H]1CCN(c2nccc(-c3cnn4ncccc34)n2)C1 | binding | 1 µM | 83%
O=C(NCCCN1CCOCC1)c1ccc(Nc2ncc(Cl)c(-c3ccc(Cl)s3)n2)cc1 | binding, competition with immobilised ligand | 1 µM | 84%
C=CC(=O)N1CCC(C(=O)NCC(=O)N2CCN(c3nc(-c4cnc(N)nc4C(F)F)nc(N4CCOCC4)n3)CC2)CC1 | binding, competition with immobilised ligand | 1 µM | 100%
CC(C)(O)c1cncc(-c2nc3ccc(F)cc3n2C2CC2)c1 | cell-free assay, competition with immobilised ligand | 1 µM | 100%
N[C@@H]1CCN(c2nccc(-c3cnn4ncccc34)n2)C1 | binding | 1 µM | 100%
CNC(=O)[C@@H]1CC[C@@H](n2c(-c3ccc4cnccc4c3)nc3ccc(C(=O)NCc4cccc(C(N)=O)c4)cc32)C1 | binding, competition with immobilised ligand | 1 µM | 100%
COc1ccnn2ncc(-c3ccnc(N(C)C)n3)c12 | binding | 1 µM | 100%
Cc1cc(NC(=O)c2cccc(S(F)(F)(F)(F)F)c2)cc(-n2ccn3nc(-c4cccnc4)cc23)c1 | cell-free assay, competition with immobilised ligand | 1 µM | 0%
